Test [1] is described as follows: Inhibition of PDE4D7 S129D mutant (unknown origin) preincubated for 5 to 10 mins followed by substrate addition and measured for 10 mins by coupled enzyme based fluorescence analysis. Also noted: species or system Homo sapiens. In outline: (§1)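 Mutationally activated dimeric enzymes: PDE4D7-S129D (PDE4D*) and PDE4B1-S133D (PDE4B*). A real-time coupled enzyme assay measured inhibition instead of a fluorescein-labeled cAMP substrate, because the label prevents UCR2 closure. PDE4B* was used to assess subtype selectivity. The method otherwise followed earlier work.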

A short description of test [2]: Selectivity index, ratio of IC50 for PDE4B1 S133D mutant (unknown origin) to IC50 for PDE4D7 S129D mutant (unknown origin). In outline: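 B/D ratio is the IC50 against PDE4B1-S133D (PDE4B*) divided by the IC50 against PDE4D7-S129D (PDE4D*). Both IC50s come from the real-time coupled enzyme assay on the mutationally activated dimeric enzymes.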
The target of test [3] is 3',5'-cyclic-AMP phosphodiesterase 4B (Homo sapiens, UniProt Q07343, S133D). The test is described as follows: Inhibition of PDE4B1 S133D mutant (unknown origin) preincubated for 5 to 10 mins followed by substrate addition and measured for 10 mins by coupled enzyme based fluorescence analysis. In a few lines:
as §1

As a reminder, the IC50 is the concentration that gives 50% inhibition.

Structures are written as SMILES.

3',5'-cyclic-AMP phosphodiesterase 4B, sequence (Q07343 whole entry S133D): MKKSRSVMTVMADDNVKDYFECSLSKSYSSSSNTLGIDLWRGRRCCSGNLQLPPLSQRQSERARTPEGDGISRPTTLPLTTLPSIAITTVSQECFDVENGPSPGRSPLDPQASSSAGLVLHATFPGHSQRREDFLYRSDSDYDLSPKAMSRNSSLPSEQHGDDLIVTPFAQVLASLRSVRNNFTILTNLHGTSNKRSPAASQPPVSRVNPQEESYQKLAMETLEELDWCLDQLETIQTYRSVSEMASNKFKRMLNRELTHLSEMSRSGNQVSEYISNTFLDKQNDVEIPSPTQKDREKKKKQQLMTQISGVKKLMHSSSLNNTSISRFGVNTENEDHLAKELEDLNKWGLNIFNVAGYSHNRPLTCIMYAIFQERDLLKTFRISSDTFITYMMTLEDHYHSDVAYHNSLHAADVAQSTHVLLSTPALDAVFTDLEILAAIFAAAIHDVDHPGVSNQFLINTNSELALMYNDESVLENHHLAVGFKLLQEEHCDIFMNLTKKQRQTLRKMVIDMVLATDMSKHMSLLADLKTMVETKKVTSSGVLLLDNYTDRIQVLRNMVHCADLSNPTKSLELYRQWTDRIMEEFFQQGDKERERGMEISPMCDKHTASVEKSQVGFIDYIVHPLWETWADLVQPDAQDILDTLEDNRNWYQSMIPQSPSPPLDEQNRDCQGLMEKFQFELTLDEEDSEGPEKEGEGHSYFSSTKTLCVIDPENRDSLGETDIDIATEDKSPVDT

With `COc1cccc(-c2nc(Cc3cn[nH]c3)ccc2OC(F)F)c1`, the figures for the IC50 in test [1] and in test [3] were 2.7 nM and 521 nM, respectively. Besides, the Ratio IC50 in test [2] was 193.

As to `COc1cccc(-c2nc(Cn3ncnn3)ccc2OC(F)F)c1`, the values for the IC50 in test [1] and in test [3] were 17 nM and above 10000 nM, respectively.

With `COc1cccc(-c2nc(CNc3cn[nH]c3)ccc2OC(F)F)c1`, the values for the IC50 in test [1] and in test [3] were 530 nM and 2270 nM, respectively. The Ratio IC50 in test [2] was determined as 4.

Take `COc1cccc(-c2nc(Cn3cnc(C(F)(F)F)n3)ccc2OC(F)F)c1`: the IC50 in test [1] was 743 nM; in test [3] it was above 10000 nM.

For `O=[N+]([O-])c1cccc(-c2nc(Cn3ccnc3)ccc2OC(F)F)c1`, the IC50 in test [1] came to 0.3 nM; in test [3], 81 nM. The Ratio IC50 in test [2] is 270.

Turning to `Fc1cccc(-c2nc(Oc3cn[nH]c3)ccc2OC(F)F)c1`, the IC50 was 70 nM in test [1] and 3110 nM in test [3]. In test [2], the Ratio IC50 was determined as 45.

Take `COc1cccc(-c2nc(Cn3cccn3)ccc2OC(F)F)c1`: the IC50 in test [1] was determined as 281 nM; in test [3], 1060 nM. In test [2], the Ratio IC50 came to 4.

Take `COc1ccc(Cn2cncn2)nc1-c1cccc(OC(F)F)c1`: the IC50 in test [1] was 15 nM; in test [3], above 10000 nM.

Regarding `COc1ccc(Cn2ncnn2)nc1-c1cccc(OC(F)F)c1`, the IC50 in test [1] was 21 nM; in test [3], above 10000 nM.

For the molecule `COc1ccc(Cc2ccc(CCO)cc2)nc1-c1cccc(OC(F)F)c1`, the IC50 in test [1] is 4 nM; in test [3] it was above 10000 nM.

Consider `COc1ccc(Cn2cccn2)nc1-c1cccc(Cl)c1`, for which the IC50 in test [1] is 1150 nM; in test [3] it was 9170 nM. Also, the Ratio IC50 in test [2] was 8.

`COc1ccc(Cc2cn[nH]c2)nc1-c1cccc(C(F)(F)F)c1`: the IC50 was 186 nM in test [1] and 7850 nM in test [3]. In addition, in test [2], the Ratio IC50 worked out at 42.

Regarding `COc1ccc(Oc2cn[nH]c2)nc1-c1cccc(C(F)(F)F)c1`, the IC50 in test [1] came to 3540 nM; in test [3], 3240 nM. Besides, the Ratio IC50 in test [2] was 0.92.

For `FC(F)Oc1ccc(Cc2ccncc2)nc1-c1cccc(OCc2ccccc2)c1`, the IC50 in test [1] stood at 171 nM; in test [3], 143 nM. Moreover, the Ratio IC50 in test [2] came out at 0.84.

On to `COc1cccc(-c2nc(Cc3cncnc3)ccc2OC(F)F)c1`, for which the IC50 in test [1] worked out at 10.2 nM; in test [3] it was 1190 nM. Moreover, in test [2], the Ratio IC50 worked out at 116.

As to `COc1cccc(-c2nc(C(=O)c3cn[nH]c3)ccc2OC(F)F)c1`, the IC50 in test [1] was 873 nM; in test [3], 1930 nM. Besides, in test [2], the Ratio IC50 came to 2.

With `COc1ccc(Cc2ccncc2)nc1-c1cccc(OC(F)F)c1`, the half-maximal inhibitory concentration (IC50) stood at 1.8 nM in test [1] and 665 nM in test [3]. Moreover, the logIC50 in test [1] is 0.26 log(nM). For the same molecule, the Ratio IC50 in test [2] is 364.

Turning to `COc1cccc(-c2nc(COc3cn[nH]c3)ccc2OC(F)F)c1`, the IC50 was 372 nM in test [1] and above 10000 nM in test [3].

Regarding `Fc1cccc(-c2nc(Nc3cn[nH]c3)ccc2OC(F)F)c1`, the IC50 in test [1] amounted to 136 nM; in test [3], 1750 nM. For the same molecule, the Ratio IC50 in test [2] came out at 13.

Consider `COc1ccc(Nc2cn[nH]c2)nc1-c1cccc(C(F)(F)F)c1`, for which the IC50 is 4310 nM in test [1] and above 10000 nM in test [3].

As to `FC(F)Oc1cccc(-c2nc(Cc3ccncc3)ccc2OCc2ccccc2)c1`, the IC50 in test [1] is 610 nM; in test [3], above 7760 nM.

In the case of `COc1cccc(-c2nc(Cn3cncn3)ccc2OC(F)F)c1`, the IC50 in test [1] is 42 nM; in test [3], above 10000 nM.

`COc1ccc(Cc2cn[nH]c2)nc1-c1cccc(OC(F)(F)F)c1`: the IC50 in test [1] is 46 nM; in test [3] it was 7440 nM. For the same molecule, the Ratio IC50 in test [2] is 162.

As to `COc1ccc(Oc2cn[nH]c2)nc1-c1cccc(F)c1`, the IC50 was determined as 836 nM in test [1] and 4540 nM in test [3]. For the same molecule, the Ratio IC50 in test [2] was 5.

With `COc1ccc(Cc2cnn(C)c2)nc1-c1cccc(OC(F)F)c1`, the IC50 came out at 11 nM in test [1] and 1440 nM in test [3]. In test [2], the Ratio IC50 came to 137.

Regarding `COc1cccc(-c2nc(Cc3ccncc3)ccc2OC(F)F)c1`, the IC50 was 3.9 nM in test [1] and 621 nM in test [3]. Besides, the Ratio IC50 in test [2] came to 159.

On to `Fc1ccc(Cc2cn[nH]c2)nc1-c1cccc(Cl)c1`, for which the IC50 was 744 nM in test [1] and above 10000 nM in test [3].

Turning to `COc1ccc(Oc2cn[nH]c2)nc1-c1cccc(OC(F)F)c1`, the figures for the IC50 in test [1] and in test [3] were 1550 nM and above 10000 nM, respectively.

For the molecule `COc1cccc(-c2nc(Cn3ccnc3)ccc2OC(F)F)c1`, the results for the IC50 in test [1] and in test [3] were 2.1 nM and 513 nM, respectively. For the same molecule, the Ratio IC50 in test [2] amounted to 242.

For the molecule `COc1ccc(Nc2cn[nH]c2)nc1-c1cccc(Cl)c1`, the IC50 in test [1] was 468 nM; in test [3], 3160 nM. The Ratio IC50 in test [2] was found to be 7.

Regarding `Fc1cccc(-c2nc(Cn3ccnc3)ccc2OC(F)F)c1`, in test [1], the IC50 is 3.7 nM and the logIC50 was 0.57 log(nM). Besides, the Ratio IC50 in test [2] is 54. Also, the IC50 in test [3] was determined as 198 nM.

On to `COc1ccc(Cn2cnnn2)nc1-c1cccc(OC(F)F)c1`, for which the IC50 in test [1] amounted to 16 nM; in test [3], 1260 nM. Moreover, the Ratio IC50 in test [2] came to 81.

Take `COc1ccc(Cc2cn[nH]c2)nc1-c1cccc(F)c1`: the IC50 was 23.8 nM in test [1] and 995 nM in test [3]. The Ratio IC50 in test [2] is 42.

Regarding `COc1ccc(Cc2ccc(CCCO)cc2)nc1-c1cccc(OC(F)F)c1`, the IC50 in test [1] was 16 nM; in test [3], above 10000 nM.

As to `COc1cccc(-c2nc(Oc3cn[nH]c3)ccc2OC(F)F)c1`, the IC50 in test [1] was 281 nM; in test [3], above 10000 nM.

Regarding `COc1ccc(Nc2cn[nH]c2)nc1-c1cccc(OC(F)F)c1`, the IC50 in test [1] amounted to 188 nM; in test [3], 2500 nM. Also, the Ratio IC50 in test [2] stood at 13.

Turning to `FC(F)Oc1cccc(-c2nc(Cn3ccnc3)ccc2OCc2ccccc2)c1`, the IC50 was 174 nM in test [1] and above 10000 nM in test [3].

For the molecule `COc1ccc(Cn2ccnc2)nc1-c1cccc(OC(F)F)c1`, the IC50 in test [1] turned out to be 1.06 nM; in test [3], 593 nM. The Ratio IC50 in test [2] stood at 559.

`COc1ccc(Nc2cn[nH]c2)nc1-c1cccc(F)c1`: the figures for the IC50 in test [1] and in test [3] were 529 nM and 2530 nM, respectively. Also, the Ratio IC50 in test [2] was determined as 5.

Consider `COc1ccc(Cc2cn[nH]c2)nc1-c1ccc2nonc2c1`, for which the IC50 was determined as 13 nM in test [1] and 730 nM in test [3]. In test [2], the Ratio IC50 came out at 57.

On to `COc1ccc(Cn2cccn2)nc1-c1cccc(F)c1`, for which the IC50 was 5530 nM in test [1] and above 10000 nM in test [3].

Consider `COc1ccc(Cn2cnc(C(F)(F)F)n2)nc1-c1cccc(OC(F)F)c1`, for which the IC50 in test [1] is 785 nM; in test [3], above 10000 nM.

Turning to `COc1ccc(Cc2cn[nH]c2)nc1-c1cccc(Cl)c1`, the IC50 was found to be 6 nM in test [1] and 923 nM in test [3]. In addition, in test [2], the Ratio IC50 came out at 154.

With `COc1cccc(-c2nc(Cc3ccc(CCCO)cc3)ccc2OC(F)F)c1`, the IC50 was 24 nM in test [1] and above 10000 nM in test [3].

Turning to `COc1cccc(-c2nc(Cc3ccc(CCO)cc3)ccc2OC(F)F)c1`, the IC50 in test [1] came out at 6.9 nM; in test [3], 4000 nM. In test [2], the Ratio IC50 is 581.

Consider `COc1ccc(Cn2cccn2)nc1-c1cccc(C(F)(F)F)c1`, for which the IC50 in test [1] and in test [3] was above 10000 nM each time.

As for `COc1ccc(Cc2cn[nH]c2)nc1-c1cccc(OC(F)F)c1`, the results for the IC50 in test [1] and in test [3] were 1.4 nM and 1070 nM, respectively. Moreover, the Ratio IC50 in test [2] stood at 793.

For `FC(F)Oc1cccc(-c2nc(Cc3cn[nH]c3)ccc2OCc2ccccc2)c1`, the figures for the IC50 in test [1] and in test [3] were 164 nM and above 10000 nM, respectively.

With `COc1cccc(-c2nc(Cc3cn[nH]c3)ccc2OC)c1`, in test [1], half-maximal inhibition (IC50) was put at 13 nM and the logIC50 is 1.11 log(nM). Also, in test [2], the Ratio IC50 turned out to be 165. Also, in test [3], the IC50 was 2130 nM.

Turning to `Fc1cccc(-c2nc(Cc3cn[nH]c3)ccc2OC(F)F)c1`, the IC50 was determined as 7.6 nM in test [1] and 1070 nM in test [3]. The Ratio IC50 in test [2] worked out at 141.

`FC(F)Oc1ccc(Cn2ccnc2)nc1-c1cccc(OCc2ccccc2)c1`: the IC50 in test [1] is 85 nM; in test [3] it was 46 nM. For the same molecule, the Ratio IC50 in test [2] stood at 0.54.

As for `COc1cccc(-c2nc(Nc3cn[nH]c3)ccc2OC(F)F)c1`, the values for the IC50 in test [1] and in test [3] were 658 nM and above 10000 nM, respectively.

In the case of `O=[N+]([O-])c1cccc(-c2nc(Cc3cn[nH]c3)ccc2OC(F)F)c1`, the IC50 came out at 0.36 nM in test [1] and 91 nM in test [3]. Moreover, the Ratio IC50 in test [2] came to 254.

Take `COc1ccc(Oc2cn[nH]c2)nc1-c1cccc(Cl)c1`: the IC50 is 306 nM in test [1] and 4160 nM in test [3]. The Ratio IC50 in test [2] came to 14.

Consider `COc1cccc(-c2nc(Cc3cccnc3)ccc2OC(F)F)c1`, for which the values for the IC50 in test [1] and in test [3] were 12.3 nM and 764 nM, respectively. Also, the Ratio IC50 in test [2] came to 62.

In the case of `COc1cccc(-c2nc(Cn3cnnn3)ccc2OC(F)F)c1`, the figures for the IC50 in test [1] and in test [3] were 23 nM and 646 nM, respectively. Further, the Ratio IC50 in test [2] stood at 28.

On to `FC(F)Oc1ccc(Cc2cn[nH]c2)nc1-c1cccc(OCc2ccccc2)c1`, for which the IC50 stood at 446 nM in test [1] and 274 nM in test [3]. Besides, the Ratio IC50 in test [2] is 0.61.

Regarding `COc1cccc(-c2nc(Cc3cnn(C)c3)ccc2OC(F)F)c1`, the IC50 was 3.5 nM in test [1] and 853 nM in test [3]. Moreover, the Ratio IC50 in test [2] was found to be 244.

The record behind these values is ChEMBL document CHEMBL5316305, “An Empirical Quantitative Structure-Activity Relationship Equation Assists the Discovery of High-Affinity Phosphodiesterase 4D Inhibitors as Leads to PET Radioligands” (J Med Chem, 2023).
